Measured values pooled from the literature.
Lines come from different studies, so protocols differ.
Read-out: cell growth or viability

COC(=O)CN=c1scc(-c2ccccc2)n1-c1ccccc1[N+](=O)[O-]  IC50 (Panc 02.03; MTT; 72 h): > 100 µM
Nc1ncnc2c1ncn2[C@@H]1O[C@H](CO)[C@@H](O)[C@@H]1O  IC50 (HN-6; 72 h): > 20 µM
COc1nc(OCc2cccc(-c3ccccc3)c2C)ccc1CNCCNC(C)=O  IC50 (HK-2; MTT): 1.9 µM
CC(C)(C=O)Cc1cc(C(C)(C)C)c(O)c(C(C)(C)C)c1  IC50 (HN-6; 72 h): > 20 µM
O=C(NCCc1c[nH]c2ccccc12)C(=O)c1c[nH]c2ccc(Br)cc12  IC50 (C4-2; MTT): > 100 µM
CCCCc1ccc2[nH]c(NC(=O)OC)nc2c1  IC50 (HN-6; 72 h): 0.126 µM
COc1ccc2[nH]cc(S(C)(=O)=Nc3cc(OC)c(OC)c(OC)c3)c2c1 (centres unmarked)  IC50 (C4-2; MTT; 48 h): > 40 µM
CC1(C)[C@@H](O)CC[C@]2(C)[C@H]3C(=O)C=C4[C@@H]5C[C@@](C)(C(=O)O)CC[C@]5(C)CC[C@@]4(C)[C@]3(C)CC[C@@H]12  IC50 (SGC-7901; MTT; 48 h): 10.2 µM
COc1cccc(Oc2ccccc2NC(=O)CNC(=O)c2cccc3ccccc23)c1  IC50 (SK-N-DZ): 0.288 µM
CCN(CC)CCNC(=O)COc1ccc(OC)cc1  IC50 (HN-6; 72 h): > 20 µM
O=C(O)c1cc(O)c2c(c1)C(=O)c1cccc(O[C@@H]3O[C@H](CO)[C@@H](O)[C@H](O)[C@H]3O)c1C2=O  IC50 (HK-2; MTT; 24 h): > 500 µM
CCN1CCN(c2ccc(Nc3cc(N(C)C(=O)Nc4c(Cl)c(OC)cc(OC)c4Cl)ncn3)cc2)CC1  IC50 (RT-112; ATP luminescence; 96 h): 0.0117 µM
COc1ccc2c(c1OC)C(=O)O[C@@H]2[C@H]1c2c(cc3c(c2OC)OCO3)CCN1C  IC50 (HN-6; 72 h): 16.3 µM
CC(C)C[C@H](NC(=O)[C@H](Cc1ccccc1)NC(=O)c1cnccn1)B(O)O  IC50 (A2058; ATP luminescence): 0.013 µM
NCCc1ccc(O)c(O)c1  IC50 (HN-6; 72 h): > 20 µM
CC(C)(C)C1=CC(=NNc2ccc(C#N)cc2)C=C(C(C)(C)C)C1=O  IC50 (human Fibroblast; resazurin; 24 h): > 100 µM
Cn1cc(C(=O)C(=O)NCCc2c[nH]c3ccccc23)c2ccccc21  IC50 (C4-2; MTT): > 100 µM
Nc1nc(Nc2ccccc2)nc2c1ncn2[C@@H]1O[C@H](CO)[C@@H](O)[C@H]1O  IC50 (HN-6; 72 h): > 20 µM
Nc1ccn([C@@H]2O[C@H](CO)[C@@H](O)C2(F)F)c(=O)n1  IC50 (Panc 02.03; MTT; 72 h): 0.38 µM
COc1c(O)cc2c(c1O)C(=O)c1c(cc(C)c(O)c1OC)C2=O  IC50 (HK-2; MTT; 24 h): > 500 µM
O=C(O)CCCc1ccccc1  IC50 (BCPAP; MTT; 72 h): > 50 µM
Nc1ccc(Cl)c[n+]1[Pt-2]([Cl])([Cl])[n+]1cc(Cl)ccc1N  IC50 (BEAS-2B; MTT; 24 h): 10.3 µM
COc1cc([C@@H]2c3cc4c(cc3[C@@H](O[C@@H]3O[C@@H]5CO[C@@H](C)O[C@H]5[C@H](O)[C@H]3O)[C@H]3COC(=O)[C@H]23)OCO4)cc(OC)c1O  IC50 (BEAS-2B): 11.2 µM
CCN(CC)CCCCNc1ncc2cc(-c3cc(OC)cc(OC)c3)c(NC(=O)NC(C)(C)C)nc2n1  IC50 (RT-112; MTT; 5 days): 0.015 µM
O=C1NCCc2[nH]c(-c3ccncc3)cc21  IC50 (LOX IMVI): 3.58 µM
CCN1C(=O)N(c2c(F)c(OC)cc(OC)c2F)Cc2cnc3[nH]c(CN4CCOCC4)cc3c21  IC50 (KATO III; ATP luminescence; 96 h): 0.00148 µM
COc1ccc2c(C(=O)C(=O)NCCc3c[nH]c4ccccc34)c[nH]c2c1  IC50 (C4-2; MTT): > 100 µM
CCOc1ccc(C(=O)NN=C2C=C(C(C)(C)C)C(=O)C(C(C)(C)C)=C2)cc1  IC50 (human Fibroblast; resazurin; 24 h): > 100 µM
N=C(N)c1ccc(N=Nc2c(O)ccc3cc(O)ccc23)cc1  IC50 (MDA-MB-468; MTT): 20 µM
CCCCCCNC(=O)n1cc(F)c(=O)[nH]c1=O  IC50 (C6; MTT; 72 h): 7 µM
O=C(O)c1cc(O)c2c(c1)C(=O)c1cccc(O)c1C2=O  IC50 (HK-2; MTT; 24 h): 210 µM
COC(C)(C)CCC[C@](C)(O)[C@H]1CC[C@]2(C)[C@@H]1[C@H](O)C[C@@H]1[C@@]3(C)CC[C@H](O)C(C)(C)[C@@H]3CC[C@]12C  IC50 (BEAS-2B; MTT; 72 h): 24.6 µM
C=C(C)C(=O)Nc1ccc(-c2c(-c3ccc(Oc4nccc(C)n4)c(F)c3)c3c(N)ncnc3n2C)cc1  IC50 (RT-112; ATP luminescence; 96 h): 0.212 µM
COc1cc(Nc2nccc(-c3cnn4nc(OC)ccc34)n2)cc(C(F)(F)F)c1  IC50 (RERF-LC-Ad2; ATP luminescence): 0.36 µM
O=C(CNC(=O)c1cccc2ccccc12)Nc1ccccc1Oc1ccccc1  IC50 (SK-N-DZ): 0.237 µM
CN(C)CC[C@@H](c1ccc(Cl)cc1)c1ccccn1  IC50 (HN-6; 72 h): > 20 µM
COc1ccc(Oc2ccccc2NC(=O)CNC(=O)c2cccc3ccccc23)cc1  IC50 (SK-N-DZ): 0.271 µM
Cc1ccc(C(=O)Nc2ccc(Oc3cc4cnn(C)c4cc3-c3cn[nH]c3)c(F)c2)c(=O)n1-c1ccc(F)cc1  IC50 (KATO III; ATP luminescence): 0.354 µM
